We go through five compounds from ChEMBL document CHEMBL3244343, “7-(Aminoethyl) ether and thioether of daunomycinone” (1979).

One may read the ΔTm as the shift of the melting midpoint relative to a reference. A word on the T/C: it is the ratio of treated to control.

Assay [1] can be described thus: Binding affinity to DNA (unknown origin) assessed as DNA interaction by measuring change in melting temperature. The method, boiled down:
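Thermal denaturation (melting temperature) shift of DNA in solution, read as ΔTm in °C. Buffer was 0.010 M phosphate, pH 7.0, with 10^-5 M EDTA plus 5% Me2SO to solubilize the compounds. Other steps followed a previously described method.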

Assay [2] relates to P388. The assay can be described thus: Antitumor activity against mouse P388 cells allografted in mouse assessed as increase in survival time at 50 mg/kg, po q4d administered on days 5, 9 and 13 relative to control. Format: functional. The method, boiled down: (§1)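 P388 leukemia cells were injected ip into mice on day 0, and the tumor was allowed to advance before dosing on days 5, 9 and 13. Read-out is the survival time of treated relative to control mice (T/C, %), with ≥125% required for activity. Each value comes from a single test.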

Assay [3] concerns L1210. The assay can be described thus: Inhibition of RNA synthesis in mouse L1210 cells assessed as inhibition of [3H]uridine incorporation. Format: functional. As to conditions: read-out: ED50 (the source's name). A digest of the protocol: (§2)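 L1210 leukemia cells in culture. Incorporation of [3H]thymidine (DNA) or [3H]uridine (RNA) was measured, and the dose giving 50% inhibition (ED50) was reported. Follows a previously described procedure, with 1% Me2SO added for some compounds.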

For assay [4], the system named is L1210. In words: Inhibition of DNA synthesis in mouse L1210 cells assessed as inhibition of [3H]thymidine incorporation. The assay is classed as functional. As to conditions: read-out: ED50 (the source's name). The method, boiled down: as §2
(In general: Uptake of a labelled nucleoside into DNA is a usual measure of proliferation.)

In assay [5] the test system is P388. In words: Antitumor activity against mouse P388 cells allografted in mouse assessed as increase in survival time at 200 mg/kg, po q4d administered on days 5, 9 and 13 relative to control. Format: functional. The method, boiled down:
as §1

The test system of assay [6] is P388. In words: Antitumor activity against mouse P388 cells allografted in mouse assessed as increase in survival time at 6.25 mg/kg, po qd administered from day 1 to day 9 relative to control. The assay is classed as functional.
The subject of assay [7] is P388. The assay can be described thus: Antitumor activity against mouse P388 cells allografted in mouse assessed as increase in survival time at 0.78 mg/kg, po qd administered from day 1 to day 9 relative to control. Format: functional.
For assay [8], the system named is P388. The assay can be described thus: Antitumor activity against mouse P388 cells allografted in mouse assessed as increase in survival time at 2 mg/kg, po q4d administered on days 5, 9 and 13 relative to control. The assay is classed as functional. A digest of the protocol:
as §1

For assay [9], the system named is P388. The assay can be described thus: Antitumor activity against mouse P388 cells allografted in mouse assessed as increase in survival time at 1 mg/kg, po q4d administered on days 5, 9 and 13 relative to control. Format: functional. The method, boiled down:
as §1

`COc1cccc2c1C(=O)c1c(O)c3c(c(O)c1C2=O)C[C@@](O)(C(C)=O)C[C@@H]3OCCN.Cl`: the thermal shift (ΔTm) in [1] amounted to 8.2 °C. Further, the T/C in assay [2] is given as 112%. Moreover, the EC50 in [3] was determined as 1 µM; in assay [4], 2 µM.

`COc1cccc2c1C(=O)c1c(O)c3c(c(O)c1C2=O)C[C@@](O)(C(C)=O)C[C@@H]3SCCN.Cl`: in assay [1], the thermal shift (ΔTm) was 6.3 °C. Moreover, the T/C in assay [5] was determined as 109%. Moreover, the values for the EC50 in [3] and in assay [4] were 4 µM and 6 µM, respectively.

With `COc1cccc2c1C(=O)c1c(O)c3c(c(O)c1C2=O)C[C@@](O)(C(C)=O)C[C@@H]3OC(=O)CCN.Cl`, the T/C in [6] was 126%; in assay [2], 116%. In addition, the ΔTm in [1] was 1 °C. For the same compound, the EC50 was 6 µM in assay [3] and 8 µM in [4].

As to `COc1cccc2c1C(=O)c1c(O)c3c(c(O)c1C2=O)C[C@@](O)(C(C)=O)C[C@@H]3O[C@H]1C[C@H](N)[C@H](O)[C@H](C)O1.Cl` [DAUNORUBICIN HYDROCHLORIDE], the T/C in [7] is reported as 160%; in [8], 133%. Besides, in assay [1], the shift in melting temperature (ΔTm) stood at 11.2 °C. Also, the EC50 in assay [3] was 0.3 µM; in assay [4] it was 0.4 µM.

Consider `COc1cccc2c1C(=O)c1c(O)c3c(c(O)c1C2=O)C[C@@](O)(C(=O)CO)C[C@@H]3O[C@H]1C[C@H](N)[C@H](O)[C@H](C)O1` [DOXORUBICIN], for which the T/C in [7] turned out to be 197%; in assay [9] it was 130%. Further, in assay [1], the ΔTm amounted to 13.6 °C. The EC50 came out at 0.7 µM in assay [3] and 2 µM in [4].
